Results on 30 compounds are retold here after ChEMBL document CHEMBL1909611, “Identification and SAR of selective inducible nitric oxide synthase (iNOS) dimerization inhibitors” (Bioorg Med Chem Lett, 2011).

Common to all, as to type: cell-based
Test [1] has as its target T1, Nitric oxide synthase 3 (Homo sapiens) (UniProt P29474).
T1 sequence (whole entry): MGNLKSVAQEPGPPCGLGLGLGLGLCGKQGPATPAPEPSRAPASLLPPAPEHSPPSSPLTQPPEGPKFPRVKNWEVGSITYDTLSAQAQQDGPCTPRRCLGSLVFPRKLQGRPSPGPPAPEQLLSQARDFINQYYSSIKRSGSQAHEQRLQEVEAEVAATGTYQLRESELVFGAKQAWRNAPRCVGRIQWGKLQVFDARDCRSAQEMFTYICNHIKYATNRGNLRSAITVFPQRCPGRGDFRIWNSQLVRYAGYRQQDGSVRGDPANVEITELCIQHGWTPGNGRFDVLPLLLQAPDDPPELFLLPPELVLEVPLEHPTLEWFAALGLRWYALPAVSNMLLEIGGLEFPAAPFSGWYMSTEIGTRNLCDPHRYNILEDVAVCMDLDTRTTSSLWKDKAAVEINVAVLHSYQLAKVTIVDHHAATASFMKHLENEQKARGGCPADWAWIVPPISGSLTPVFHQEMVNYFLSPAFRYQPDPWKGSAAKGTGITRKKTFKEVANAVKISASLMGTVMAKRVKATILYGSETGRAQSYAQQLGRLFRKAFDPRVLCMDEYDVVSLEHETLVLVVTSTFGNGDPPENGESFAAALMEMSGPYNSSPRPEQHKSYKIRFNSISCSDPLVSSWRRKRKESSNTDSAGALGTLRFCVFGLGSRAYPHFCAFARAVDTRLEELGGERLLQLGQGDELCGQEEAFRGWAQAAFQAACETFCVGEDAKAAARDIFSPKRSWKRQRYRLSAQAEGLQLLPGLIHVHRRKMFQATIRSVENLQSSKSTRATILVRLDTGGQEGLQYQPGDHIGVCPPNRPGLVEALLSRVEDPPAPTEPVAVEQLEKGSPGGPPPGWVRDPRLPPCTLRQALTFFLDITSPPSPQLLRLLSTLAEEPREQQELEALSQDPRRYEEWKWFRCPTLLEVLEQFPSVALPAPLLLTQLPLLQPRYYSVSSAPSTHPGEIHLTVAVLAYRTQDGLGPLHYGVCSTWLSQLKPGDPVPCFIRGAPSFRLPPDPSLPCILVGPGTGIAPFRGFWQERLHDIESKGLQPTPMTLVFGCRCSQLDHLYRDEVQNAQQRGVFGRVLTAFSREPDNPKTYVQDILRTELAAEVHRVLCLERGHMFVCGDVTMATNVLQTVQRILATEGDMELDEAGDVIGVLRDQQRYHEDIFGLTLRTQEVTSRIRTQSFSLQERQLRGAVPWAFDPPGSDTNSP
The test can be described thus: Inhibition of human eNOS expressed in HEK293 cells assessed as inhibition A23187-induced nitric oxide production at 100 uM incubated for 24 hrs measured after 18 hrs of A23187 challenge by 2,3-diaminonaphthalene assay. The method in brief:
(§1)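 Transiently transfected cells plated at 5e5 cells/ml; compounds added immediately by pin transfer. Incubated 24 h with compound, then activated by ionophore (0.8 µM final). Fluorescence (ex 360/em 425 nm) read after raising pH with NaOH (0.12 N final). Values are mean of three experiments with SD. At 100 µM, <50% inhibition is reported as >100.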

Test [2] addresses T2, Nitric oxide synthase 1 (Homo sapiens, UniProt P29475). Briefly: Inhibition of human nNOS expressed in HEK293 cells assessed as inhibition ionomycin-induced nitric oxide production incubated for 24 hrs measured after 18 hrs of ionomycin challenge by 2,3-diaminonaphthalene assay. The method in brief: as §1
Test [3] addresses Nitric oxide synthase, inducible (Homo sapiens, UniProt P35228). The test can be described thus: Inhibition of human iNOS expressed in human HEK293 cells assessed as nitrite accumulation after 18 hrs by 2,3-diaminonapthalene assay. The method in brief: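 Transiently transfected cells plated at 5e5 cells/ml; compounds added immediately by pin transfer. Incubated 18 h for nitrite accumulation. Fluorescence (ex 360/em 425 nm) read after raising pH with NaOH (0.12 N final). Values are mean of three experiments with SD. At 100 µM, <50% inhibition is reported as >100.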

In test [4] the target is T3, Nitric oxide synthase 3 (Homo sapiens, UniProt P29474).
T3 sequence (P29474 whole entry): T1 sequence (whole entry)
The test can be described thus: Inhibition of human eNOS expressed in HEK293 cells assessed as inhibition A23187-induced nitric oxide production incubated for 24 hrs measured after 18 hrs of A23187 challenge by 2,3-diaminonaphthalene assay. The method in brief:
as §1

For test [5], the target named is T2, Nitric oxide synthase 1. The test can be described thus: Inhibition of human nNOS expressed in HEK293 cells assessed as inhibition ionomycin-induced nitric oxide production at 100 uM incubated for 24 hrs measured after 18 hrs of ionomycin challenge by 2,3-diaminonaphthalene assay. The method in brief:
as §1

Nitric oxide synthase, inducible, sequence (P35228 whole entry): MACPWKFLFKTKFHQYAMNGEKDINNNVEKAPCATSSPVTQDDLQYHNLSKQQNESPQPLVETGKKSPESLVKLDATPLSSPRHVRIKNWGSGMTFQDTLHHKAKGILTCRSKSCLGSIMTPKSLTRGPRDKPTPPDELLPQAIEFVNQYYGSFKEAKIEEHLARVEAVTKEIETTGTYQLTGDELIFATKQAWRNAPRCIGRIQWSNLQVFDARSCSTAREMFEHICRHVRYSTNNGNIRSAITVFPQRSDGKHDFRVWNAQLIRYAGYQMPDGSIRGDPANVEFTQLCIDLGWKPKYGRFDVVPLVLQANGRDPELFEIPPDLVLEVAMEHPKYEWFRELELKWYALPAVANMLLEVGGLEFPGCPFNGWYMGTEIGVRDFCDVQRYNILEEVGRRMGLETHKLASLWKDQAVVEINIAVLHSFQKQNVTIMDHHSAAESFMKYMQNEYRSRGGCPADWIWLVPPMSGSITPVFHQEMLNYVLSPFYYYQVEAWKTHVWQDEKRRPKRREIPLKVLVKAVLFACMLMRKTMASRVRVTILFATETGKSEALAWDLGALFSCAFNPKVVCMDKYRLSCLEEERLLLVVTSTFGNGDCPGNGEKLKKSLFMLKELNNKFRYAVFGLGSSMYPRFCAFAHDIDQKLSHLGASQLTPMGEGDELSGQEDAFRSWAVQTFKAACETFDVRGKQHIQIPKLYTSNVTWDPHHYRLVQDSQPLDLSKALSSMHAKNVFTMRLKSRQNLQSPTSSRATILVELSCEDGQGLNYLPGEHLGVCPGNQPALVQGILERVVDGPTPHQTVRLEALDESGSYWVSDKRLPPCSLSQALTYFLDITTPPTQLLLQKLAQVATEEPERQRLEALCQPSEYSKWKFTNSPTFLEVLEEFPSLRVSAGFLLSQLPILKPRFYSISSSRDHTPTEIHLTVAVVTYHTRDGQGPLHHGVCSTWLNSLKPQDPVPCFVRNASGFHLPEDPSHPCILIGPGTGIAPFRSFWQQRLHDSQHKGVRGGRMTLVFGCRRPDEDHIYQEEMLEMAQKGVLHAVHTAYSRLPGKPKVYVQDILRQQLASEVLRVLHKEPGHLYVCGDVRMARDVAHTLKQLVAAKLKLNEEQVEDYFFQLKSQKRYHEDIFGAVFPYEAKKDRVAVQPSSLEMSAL
T2 sequence (P29475 whole entry): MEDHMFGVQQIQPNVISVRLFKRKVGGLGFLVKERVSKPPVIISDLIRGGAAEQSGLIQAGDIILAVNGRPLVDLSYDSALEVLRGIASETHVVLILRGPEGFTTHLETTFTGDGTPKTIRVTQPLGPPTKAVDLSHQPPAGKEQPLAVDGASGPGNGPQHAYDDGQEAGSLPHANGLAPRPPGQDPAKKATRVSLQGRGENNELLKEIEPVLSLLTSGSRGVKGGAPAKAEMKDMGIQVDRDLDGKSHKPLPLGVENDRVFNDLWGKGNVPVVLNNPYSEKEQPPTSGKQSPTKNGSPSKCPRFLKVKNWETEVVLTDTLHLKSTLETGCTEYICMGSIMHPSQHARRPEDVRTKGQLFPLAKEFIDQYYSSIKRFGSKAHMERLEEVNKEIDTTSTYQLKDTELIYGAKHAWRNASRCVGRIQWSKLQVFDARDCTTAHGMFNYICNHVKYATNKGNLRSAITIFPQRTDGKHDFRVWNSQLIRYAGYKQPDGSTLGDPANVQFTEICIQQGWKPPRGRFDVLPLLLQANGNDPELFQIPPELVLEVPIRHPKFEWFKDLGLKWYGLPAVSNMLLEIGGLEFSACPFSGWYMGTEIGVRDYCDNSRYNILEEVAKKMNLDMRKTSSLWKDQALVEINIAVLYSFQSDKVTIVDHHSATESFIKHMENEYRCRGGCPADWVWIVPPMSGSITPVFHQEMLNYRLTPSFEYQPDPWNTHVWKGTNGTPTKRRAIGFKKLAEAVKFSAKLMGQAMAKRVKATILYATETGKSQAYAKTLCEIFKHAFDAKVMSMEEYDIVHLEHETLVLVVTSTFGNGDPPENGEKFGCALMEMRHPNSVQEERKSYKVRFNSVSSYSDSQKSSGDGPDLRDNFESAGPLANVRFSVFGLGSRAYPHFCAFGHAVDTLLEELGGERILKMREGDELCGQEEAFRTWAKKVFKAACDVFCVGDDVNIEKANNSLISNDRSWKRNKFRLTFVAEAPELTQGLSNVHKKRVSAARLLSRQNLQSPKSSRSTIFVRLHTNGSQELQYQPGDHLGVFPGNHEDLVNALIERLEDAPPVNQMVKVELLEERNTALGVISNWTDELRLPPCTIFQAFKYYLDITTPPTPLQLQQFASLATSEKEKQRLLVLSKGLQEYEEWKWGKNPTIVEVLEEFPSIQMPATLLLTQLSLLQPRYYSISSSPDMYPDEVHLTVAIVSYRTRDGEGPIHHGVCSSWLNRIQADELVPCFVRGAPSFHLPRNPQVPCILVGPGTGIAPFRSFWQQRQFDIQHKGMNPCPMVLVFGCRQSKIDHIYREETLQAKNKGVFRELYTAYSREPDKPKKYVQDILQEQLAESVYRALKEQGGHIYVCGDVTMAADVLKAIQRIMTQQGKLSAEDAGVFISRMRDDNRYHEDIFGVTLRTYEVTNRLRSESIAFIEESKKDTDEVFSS

For orientation: inhibition means the relative decrease from the control value, in per cent. Broadly, the EC50 is the concentration giving half of the maximal effect. In the case of `CN(C)c1ccc(CN(CCCNCc2ccc3c(c2)OCO3)c2nc(-n3ccnc3)ns2)cc1`, the inhibition in test [1] was below 50%. The EC50 in test [2] is 6.8 µM; in test [3] it was 0.163 µM; in test [4] it was above 100 µM.
For the compound `Cc1cc(C2CCCN2CCN(C)Cc2ccc3c(c2)OCO3)nc(-n2ccnc2)n1` (centres undefined), the inhibition in test [1] is below 50%. In addition, the figures for the EC50 in test [2], in test [3] and in test [4] were 3.9 µM, 0.004 µM and above 100 µM, respectively.
The corresponding values for `CCCN(CCCNCc1ccc2c(c1)OCO2)c1nc(-n2ccnc2)ns1` are below 50%, 2.3 µM, 0.009 µM and above 100 µM.
For `c1cncc(CN(CCCNCc2ccc3c(c2)OCO3)c2nc(-n3ccnc3)ns2)c1`, the inhibition in test [1] is below 50%. The EC50 in test [2] was 0.48 µM; in test [3], 0.005 µM; in test [4], above 100 µM.
On to `CN(CCCNCCc1ccc2c(c1)OCO2)c1nc(-n2ccnc2)ns1`, for which, in test [1], the inhibition is below 50%. For the same compound, the EC50 in test [2] is 47 µM; in test [3] it was 0.23 µM; in test [4], above 100 µM.
Consider `c1cn(-c2nsc(N(CCCNCc3ccc4c(c3)OCO4)Cc3nccs3)n2)cn1`, for which the inhibition in test [1] is below 50%. Besides, the values for the EC50 in test [2], in test [3] and in test [4] were 0.31 µM, 0.006 µM and above 100 µM, respectively.
`Cc1cc(CNC(=O)NCCc2ccc3c(c2)OCO3)nc(-n2ccnc2)n1`: the inhibition in test [5] and in test [1] was below 50% each time. In addition, the EC50 in test [2] is above 100 µM; in test [3], 0.014 µM; in test [4], above 100 µM.
As to `CN(CCCNCc1ccc2c(c1)OCCO2)c1nc(-n2ccnc2)ns1`, the inhibition in test [1] was below 50%. For the same compound, the EC50 in test [2] was 24 µM; in test [3], 0.048 µM; in test [4], above 100 µM.
Turning to `CCOC(=O)CN(CCCNCc1ccc2c(c1)OCO2)c1nc(-n2ccnc2)ns1`, the inhibition in test [1] is below 50%. The EC50 in test [2] is 7.6 µM; in test [3], 0.034 µM; in test [4], above 100 µM.
Regarding `Cc1cc(C2CCCN2CC(=O)NCc2ccc3c(c2)OCO3)nc(-n2ccnc2)n1` (centres undefined), in test [1], the inhibition was below 50%. Besides, the EC50 is 9.5 µM in test [2], 0.036 µM in test [3] and above 100 µM in test [4].
For `Cc1cc(C(C)NCCN(C)Cc2ccc3c(c2)OCO3)nc(-n2ccnc2)n1` (centres undefined), in test [1], the inhibition was below 50%. In addition, the 50% effective concentration (EC50) in test [2] is 6 µM; in test [3] it was 0.029 µM; in test [4], above 100 µM.
Regarding `Cc1cc(-c2cccn2CCN(C)Cc2ccc3c(c2)OCO3)nc(-n2ccnc2)n1`, the inhibition in test [5] and in test [1] was below 50% throughout. Also, the values for the EC50 in test [2], in test [3] and in test [4] were above 100 µM, 1.8 µM and above 100 µM, respectively.
Turning to `CN(C)C(=O)CN(CCCNCc1ccc2c(c1)OCO2)c1nc(-n2ccnc2)ns1`, the inhibition in test [5] and in test [1] was below 50% throughout. The EC50 in test [2] was above 100 µM; in test [3], 0.08 µM; in test [4], above 100 µM.
Take `CN(CCCNC(=O)c1ccc2c(c1)OCO2)c1nc(-n2ccnc2)ns1`: the inhibition in test [5] and in test [1] was below 50% in each case. Besides, the EC50 was above 100 µM in test [2], 6.3 µM in test [3] and above 100 µM in test [4].
Regarding `c1cn(-c2nsc(N(CCCNCc3ccc4c(c3)OCO4)Cc3ccc4occc4c3)n2)cn1`, the inhibition in test [1] is below 50%. Moreover, the EC50 is 7.9 µM in test [2], 0.09 µM in test [3] and above 100 µM in test [4].
On to `N#CCN(CCCNCc1ccc2c(c1)OCO2)c1nc(-n2ccnc2)ns1`, for which the inhibition in test [1] is below 50%. Also, the EC50 is 7.2 µM in test [2], 0.012 µM in test [3] and above 100 µM in test [4].
`c1csc(CN(CCCNCc2ccc3c(c2)OCO3)c2nc(-n3ccnc3)ns2)c1`: in test [1], the inhibition is below 50%. In addition, the results for the EC50 in test [2], in test [3] and in test [4] were 0.69 µM, 0.009 µM and above 100 µM, respectively.
On to `COc1ccc(CNCCCN(C)c2nc(-n3ccnc3)ns2)cc1`, for which the inhibition in test [5] and in test [1] was below 50% each time. For the same compound, the figures for the EC50 in test [2], in test [3] and in test [4] were above 100 µM, 0.36 µM and above 100 µM, respectively.
As to `Cc1cc(C2CCCN2C(=O)CNCc2ccc3c(c2)OCO3)nc(-n2ccnc2)n1` (centres undefined), the inhibition in test [1] was below 50%. In addition, the figures for the EC50 in test [2], in test [3] and in test [4] were 6.6 µM, 0.03 µM and above 100 µM, respectively.
For `c1coc(CN(CCCNCc2ccc3c(c2)OCO3)c2nc(-n3ccnc3)ns2)c1`, the inhibition in test [1] is below 50%. The results for the EC50 in test [2], in test [3] and in test [4] were 2.1 µM, 0.014 µM and above 100 µM, respectively.
Consider `COc1ccc(CNCCCN(C)c2nc(-n3ccnc3)ns2)cc1OC`, for which the inhibition in test [5] and in test [1] was below 50% in each case. The EC50 is above 100 µM in test [2], 0.76 µM in test [3] and above 100 µM in test [4].
Regarding `c1cn(-c2nsc(N(CCCNCc3ccc4c(c3)OCO4)Cc3nnn[nH]3)n2)cn1`, the inhibition in test [5] and in test [1] was below 50% throughout. For the same compound, the EC50 in test [2] was above 100 µM; in test [3], 4 µM; in test [4], above 100 µM.
For `CN(CCCNCc1ccc2c(c1)OC(F)(F)O2)c1nc(-n2ccnc2)ns1`, the inhibition in test [5] and in test [1] was below 50% in each case. Further, the EC50 in test [2] is above 100 µM; in test [3] it was 8.9 µM; in test [4] it was above 100 µM.
`CNC(=O)CN(CCCNCc1ccc2c(c1)OCO2)c1nc(-n2ccnc2)ns1`: the inhibition in test [1] was below 50%. In addition, the EC50 in test [2] is 7.2 µM; in test [3], 0.059 µM; in test [4] it was above 100 µM.
Take `Cc1cc(C(C)NCCOCc2ccc3c(c2)OCO3)nc(-n2ccnc2)n1` (centres undefined): the inhibition in test [5] and in test [1] was below 50% in each case. Besides, the EC50 was above 100 µM in test [2], 0.29 µM in test [3] and above 100 µM in test [4].
Take `c1cn(-c2nsc(N(CCCNCc3ccc4c(c3)OCO4)C3CC3)n2)cn1`: the inhibition in test [1] is below 50%. Further, the EC50 in test [2] was 36 µM; in test [3], 0.056 µM; in test [4], above 100 µM.
Regarding `Oc1ccc(CN(CCCNCc2ccc3c(c2)OCO3)c2nc(-n3ccnc3)ns2)cc1`, the inhibition in test [1] was below 50%. The results for the EC50 in test [2], in test [3] and in test [4] were 11 µM, 0.042 µM and above 100 µM, respectively.
`NC(=O)CN(CCCNCc1ccc2c(c1)OCO2)c1nc(-n2ccnc2)ns1`: in test [1], the inhibition is below 50%. Further, the EC50 in test [2] is 11 µM; in test [3], 0.081 µM; in test [4], above 100 µM.
Consider `Cn1cnc(CN(CCCNCc2ccc3c(c2)OCO3)c2nc(-n3ccnc3)ns2)c1`, for which the inhibition in test [1] was below 50%. Also, the EC50 in test [2] is 18 µM; in test [3], 0.071 µM; in test [4] it was above 100 µM.
For `Cc1cc(C2CCCN2C(=O)NCCc2ccc3c(c2)OCO3)nc(-n2ccnc2)n1` (centres undefined), in that order: below 50%, 2.7 µM, 0.009 µM and above 100 µM.
